The results in this text go back to the EternaBench riboswitch data.

What is called apparent Kd is a dissociation constant that holds for the conditions of the assay.

In the data set the test system is MS2 coat protein. Description: apparent Kd, MS2 coat protein; higher = weaker binding; RNA-MaP array. The essentials: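 In Tris-HCl pH 7.5 buffer with KCl, MgCl2, BSA, DTT, tRNA and Tween20, with or without input ligand, fluorescently labeled MS2 coat protein at 1.5 nM to 3 μM was incubated at room temperature with designed RNAs. The RNAs had been transcribed on an Illumina sequencing chip from sequenced DNA templates, and incubation ran 0.8–1.5 h at the lowest to 10–20 min at the highest concentrations. Apparent Kd is the median of binding-curve fits for individual clusters. Designs measured on fewer than 10 clusters were excluded.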

The mark [1] stands for this setting: designed as: OFF switch for tryptophan, no ligand.
Where [2] appears, read: ligand present: tryptophan, designed as: OFF switch for tryptophan.
The mark [3] stands for this setting: designed as: OFF switch for flavin mononucleotide, no ligand.
Where [4] appears, read: ligand present: flavin mononucleotide, designed as: OFF switch for flavin mononucleotide.
[5] abbreviates: designed as: ON switch for flavin mononucleotide, no ligand.
The mark [6] stands for this setting: ligand present: flavin mononucleotide, designed as: ON switch for flavin mononucleotide.
The mark [7] stands for this setting: designed as: ON switch for theophylline, no ligand.
[8] abbreviates: ligand present: theophylline, designed as: ON switch for theophylline.

Consider “GGUUCAUCGUCGGCCGCCACUCACAUGAGGUGGAGCUGUAAACAUGAGGAUCACCCAUGUUGUUAGAGGACCGGGACGUGACGGC”, for which the “apparent Kd” value under setting [1] came to 33.8 nM and the “apparent Kd” value under setting [2] is 36.7 nM.

For “GACGCUGCAGGAUAUACUACGAGACUCACCCACAUUAUAUGACAUGAGGAUCACCCAUGUAGAAGGGCAAUGUG”, the “apparent Kd” value is, setting by setting: under setting [3], 10.4 nM; under setting [4], 12.6 nM.

On to “AAGGAGUUAGGAUAUCCGUGCGUUGACAUGAGGAUCACCCAUGUGUUGAUAAACCUACUAGGAGAAGGAACGAUAC”, for which the “apparent Kd” value is, setting by setting: under setting [3], 20.7 nM; under setting [4], 15.2 nM.

For the sequence “ACGAAAUCUUAAACUUACGCACAUGAGGAUCACCCAUGUCACUAGGAUAUUAAAACAAAACAAUGUAAGAAGGAGUGAGAAAAG”, the “apparent Kd” value under setting [5] was 13.6 nM and the “apparent Kd” value under setting [6] was found to be 11.8 nM.

As to “UCUAGAUCAUCGUGACAUGAGGAUCACCCAUGUCUGCGGGCAAGAAGGUGGUCGUUGUCUAACACCAAGGAUAUUGAGGGAGGU”, the “apparent Kd” value was 51.5 nM under setting [5] and 30.4 nM under setting [6].

Turning to “CGUGCAUGCUAGUAGGAUAUCCCGCAUGAAACAUGAGGAUCACCCAUGUAGAAGAUCUAUGAUCGGGAGAAGGACUCGUGAGAAAC”, the “apparent Kd” value by setting is: under setting [5], 34.6 nM; under setting [6], 12.1 nM.

“GCAAUAACAGCAGGAUAUCGUCUCACAUGAGGAUCACCCAUGUUACUAAGUGGCUACUAGGAUUACGAGAAGGGCUGUCCACGC”: the “apparent Kd” value runs as follows: under setting [3], 10.7 nM; under setting [4], 7.78 nM.

Turning to “CGAAUCAACCGGCAGGAUAUGAAAACUAAAACAUGAGGAUCACCCAUGUCGGACAAGAACAUGAUACAGAAGGGCCACGUAACAAG”, the “apparent Kd” value was 95.5 nM under setting [5] and 26.3 nM under setting [6].

On to “CACCUCCAAGGAUAUACAUGAGGAUCACCCAUGUGGAUAACCUGGGCGCGCCGAGCAAGUAGAAGGUGGAUUGG”, for which the “apparent Kd” value runs as follows: under setting [3], 10.9 nM; under setting [4], 14.7 nM.

As for “AAACACAACCAGAAGGCCAAAACAUGAGGAUCACCCAUGUAGAUAAGAAGAGUAAGCACUGUCAUGGAGGAUAUGGGUCAAAAC”, the “apparent Kd” value by setting is: under setting [5], 20.8 nM; under setting [6], 7.12 nM.

“GUUGAGGUGGUAGGAUAUAGUUUACACAUGAGGAUCACCCAUGUAUUCUAGACUUCAAGCCUCACCUAGAAGGACCCGUGCAAA”: the “apparent Kd” value reads like this: under setting [3], 4.91 nM; under setting [4], 4.75 nM.

“CCCGGUGAUGUCAAACAUGAGGAUCACCCAUGUCUUCACCAUAGAAGGCGCUUUAUUCUAGCUAGCGAGGAUAUAUGGUUUCAG”: the “apparent Kd” value under setting [3] stood at 39.6 nM and the “apparent Kd” value under setting [4] was 44.6 nM.

As to “AAAUAUAAUCAGAAGGGUUGCUAAACAUGAGGAUCACCCAUGUGAUAACGAUACGAGUAAAUCGAACAGGAUAUGAUGCAGGUU”, the “apparent Kd” value was determined as 16.5 nM under setting [5] and 12 nM under setting [6].

Turning to “GGCGUAUCAGGAUAUGCGUUUUGAGACAUGAGGAUCACCCAUGUCCUUAGCUCAGUUAAAGCAGAAGGGAUUAUUA”, the “apparent Kd” value is, setting by setting: under setting [3], 16.9 nM; under setting [4], 34.1 nM.

Consider “CUCGCAAAUGGAGGAUAUGCCGAGAUCCCUAUCCUCAGGACCUCCACAUGAGGAUCACCCAUGUUGCAGAAGGCCAGUGUGAAG”, for which the “apparent Kd” value came out at 14.4 nM under setting [3] and 12.2 nM under setting [4].

Consider “UGGAAAUGAAUAGGAUAUCAGUGUUGUCUAUAACAUGAGGAUCACCCAUGUUUCCAUUGGCCUCGUGAGAAGGAUUCUAGUAUU”, for which the “apparent Kd” value by setting is: under setting [5], 81.6 nM; under setting [6], 22.3 nM.

Turning to “UCCUACAAAGUCAGGAUAUUCGCACAGUCACGAGGGAAGAAGGGACAUGAGGAUCACCCAUGUAUUUACGCGUA”, the “apparent Kd” value amounted to 20.4 nM under setting [3] and 27.2 nM under setting [4].

Take “GGGGGUUGGACAGGAUAUAGAGGUCUCGUGUGGAGAUGCACAACGACAUGAGGAUCACCCAUGUGCUAGAAGGGUCUGCGAUAG”: the “apparent Kd” value is 19.3 nM under setting [5] and 16.1 nM under setting [6].

For the sequence “CGAAAACAUGAGGAUCACCCAUGUUAGGAUAUGAGGAUGGUAUAGUAUACGGUGUAGAUCAGAAGGAACGGUGG”, the “apparent Kd” value reads like this: under setting [3], 11.4 nM; under setting [4], 11.6 nM.

Regarding “AUAAACUAACAUGAGGAUCACCCAUGUAUGGAGAAAAUACCUAGAAGGAGGAUAUUUACAACAUCCAAGGAUAUAGGAGCCUCA”, the “apparent Kd” value came to 68.1 nM under setting [5] and 42.4 nM under setting [6].

On to “UCAAUCACACAUGAGGAUCACCCAUGUGAUAAUCAUGACUCAAGAAGGCAUGUGCAACUUGUUAAUGAGGAUAUUGGAGUAAUG”, for which the “apparent Kd” value by setting is: under setting [3], 31.9 nM; under setting [4], 22.3 nM.

Turning to “UUAUUGGUAGGAUAUACAUGAGGAUCACCCAUGUGUCACGCAAAUUAGUAUGUCAAAUGUAGAAGGACCAAAUA”, the “apparent Kd” value runs as follows: under setting [3], 20.5 nM; under setting [4], 30.2 nM.

“GUUAAAGAACGAGGAUAUAUUUGGUGAGGAGUACACAUGAGGAUCACCCAUGUCCAUCCUAUUCCAUAGAAGGCGUAGAGUUUU”: the “apparent Kd” value is 6.71 nM under setting [5] and 6.95 nM under setting [6].

“CACAUGAGGAUCACCCAUGUUCGUUCACUUCAUGUAAUGAUUAGAAGGUCACGCGCCUAUCUGCUGAAGGAUAUAAUCCCGAAA”: the “apparent Kd” value under setting [3] stood at 11.1 nM and the “apparent Kd” value under setting [4] stood at 10.1 nM.

Take “AGCGCCUUAUCAGGAUAUAUGCGCAUGAAGUAGGUACACAUGAGGAUCACCCAUGUCCGGGGAACAUAGAAGGGAUAGAAGUAG”: the “apparent Kd” value under setting [5] is 86.9 nM and the “apparent Kd” value under setting [6] was 48.7 nM.

Consider “UAAGAAUCAGGAUAUACAGAAAGAUCAACAAAGAGCCAUAAACAUGAGGAUCACCCAUGUAGAAGGGAACAAAU”, for which the “apparent Kd” value under setting [3] was found to be 8.14 nM and the “apparent Kd” value under setting [4] is 7.77 nM.

With “GUUAGUUGUGAGGAUAUUCAGAGAUCUCGAUCAGAAGAAGGCACUACAUGAGGAUCACCCAUGUAGAUUCUUAU”, the “apparent Kd” value is, setting by setting: under setting [3], 5.25 nM; under setting [4], 8.88 nM.

For “AUUUUAAACAAGAAGGGCUUACGCAAGCUGAGAGCAGGAUAUUGACAUGAGGAUCACCCAUGUAUUAGACCAUAAGAUCCCAUU”, the “apparent Kd” value under setting [3] turned out to be 20.5 nM and the “apparent Kd” value under setting [4] turned out to be 20.6 nM.

Consider “UCCAGACAUGAGGAUCACCCAUGUUGUGAUACCAGAACCGUGGAGUUCCCUUGGCAGCACUAAGAAGUUCCUGGAUCAGCUAGCG”, for which the “apparent Kd” value by setting is: under setting [7], 27.6 nM; under setting [8], 32.8 nM.

Take “ACUACAUGCGAAUACAUGAGGAUCACCCAUGUCCAUAAGACCUAGGAUAUCCAGUAACCCUGCAAGGAGAAGGAGGAGAGCACU”: the “apparent Kd” value came to 25.4 nM under setting [5] and 19.6 nM under setting [6].

For “GUACAUAUAGAGAAGGGUGAGUAUAUCAGCCUCACAGGAUAUCUGAUGAGUGACAUGAGGAUCACCCAUGUGGUUGUCGGUAGG”, the “apparent Kd” value under setting [3] stood at 214 nM and the “apparent Kd” value under setting [4] came out at 102 nM.

For the sequence “UUUAGACGGCAGAAGGCGGGCUCGCGCGGUGUACAUGAGGAUCACCCAUGUGUUUGCCAUCUACCCGAGGAUAUGCAGUGAUGG”, the “apparent Kd” value by setting is: under setting [5], 39.4 nM; under setting [6], 13.2 nM.

As to “GGGUCGCGUUCGGCCGCCACUUGGAAACAUGAGGAUCACCCAUGUCAUAUGGUGGGACAUGUUGUAAGGACCGGGAACCGUCCUA”, the “apparent Kd” value by setting is: under setting [1], 64.2 nM; under setting [2], 88.1 nM.

As to “GGAAUCUUUCGAGGAUAUGUCCCACAAUAGUGCCUACCGGGUAACAUGAGGAUCACCCAUGUGAGACAGAAGGCGAGGUUUGGC”, the “apparent Kd” value by setting is: under setting [3], 9.86 nM; under setting [4], 38 nM.

As to “CGUCCCUAGCAGAAGGUUCUUUGGGCUGCAGUGAAAGGAUAUGCCAGCACAUGAGGAUCACCCAUGUCUGUCGGAUGCACCAGA”, the “apparent Kd” value under setting [5] is 63.9 nM and the “apparent Kd” value under setting [6] is 47 nM.

Consider “GCCGUUCGAGAGAAGGUUGUACGCGCCACGCGCACAUGAGGAUCACCCAUGUCCUCCAAACUCACAAAGGAUAUCUUAAGAACA”, for which the “apparent Kd” value stood at 415 nM under setting [3] and 508 nM under setting [4].

On to “CCAGGGCGAAACAUGAGGAUCACCCAUGUCCUAGCAACGAUGAGAAGGGUAAACACAAUGUCUUUACAGGAUAUCAACCAUACG”, for which the “apparent Kd” value is, setting by setting: under setting [5], 11.2 nM; under setting [6], 7.6 nM.

On to “AAUUGGUGACUAGGAUAUUAGGGAUGGCCGUACUAAGAAGGAGUCGUGCUAACAUGAGGAUCACCCAUGUAUUGGAAGCCUUAA”, for which the “apparent Kd” value under setting [3] was determined as 15.5 nM and the “apparent Kd” value under setting [4] was 13.4 nM.

As to “CAUAGCAAAAGUGAUACCAGAGUUCGAGGGAACAUGAGGAUCACCCAUGUGCUUGUACAACUCCCUUGGCAGCACAGAGCAAUUA”, the “apparent Kd” value came to 23.1 nM under setting [7] and 10.3 nM under setting [8].

For “AUUUCUUCGGUCAGGAUAUCUAGUGUAACGCGGUCAGAGAAGGGACAUGAGGAUCACCCAUGUGUGACUCUCUG”, the “apparent Kd” value runs as follows: under setting [3], 5.77 nM; under setting [4], 5.9 nM.

“AAUUGAAUGGUAAGGAUAUAGGGUCGCGCCGAACGCUAGAAGGUACAUGAGGAUCACCCAUGUUGUGCGUCUUC”: the “apparent Kd” value runs as follows: under setting [3], 16.9 nM; under setting [4], 17.7 nM.

Consider “AAGUUGAGCACAAAGGAUAUUUGUAAACAAACAUGAGGAUCACCCAUGUGAACAAUAGUACAUACAAAGAAGGUUGAGAUACAUGU”, for which the “apparent Kd” value is, setting by setting: under setting [5], 54.2 nM; under setting [6], 25.9 nM.

Consider “AAGUAGGAAGGAUAUACAUGAGGAUCACCCAUGUAAGGCAUUUGGCUAUAAUCGUUAAGUAGAAGGUCCUGCCG”, for which the “apparent Kd” value under setting [3] came to 8.6 nM and the “apparent Kd” value under setting [4] is 8.2 nM.

In the case of “UCUAUGCUAACAGGAUAUCGCGGCACGAUGCUUCGAGAAGGGUUAACAUGAGGAUCACCCAUGUGUGUCCUACGGAGACCGCGC”, the “apparent Kd” value is, setting by setting: under setting [3], 9.01 nM; under setting [4], 11.8 nM.

On to “UAGUCGUGGGCAGGAUAUCACUUUAUGCCAAUAUGAGAAGGGCCGGUGACAAGGCGGGCGACCACAUGAGGAUCACCCAUGUAC”, for which the “apparent Kd” value was 79.6 nM under setting [3] and 47.9 nM under setting [4].

Consider “CUAACACAUGAGGAUCACCCAUGUUAGGAUAUCAGCUGCAGCGCUCGACUGCAAUUUAUGAGAAGGAACUGUGG”, for which the “apparent Kd” value under setting [3] came out at 17.5 nM and the “apparent Kd” value under setting [4] stood at 24.2 nM.

In the case of “GCGCGGCGUGAAGGAUAUGGUUCAGUACAUGAGGAUCACCCAUGUCAGACAGCAUCGGGGCCGUCCCAGAAGGUCACACGUUUU”, the “apparent Kd” value is 9.14 nM under setting [5] and 7.36 nM under setting [6].
